ChEMBL document CHEMBL3232870, “Discovery of 3-(4-methanesulfonylphenoxy)-N-[1-(2-methoxy-ethoxymethyl)-1H-pyrazol-3-yl]-5-(3-methylpyridin-2-yl)-benzamide as a novel glucokinase activator (GKA) for the treatment of type 2 diabetes mellitus” (Bioorg Med Chem, 2014)

Legend:
Salmonella typhimurium [1] = assay: Genotoxicity in Salmonella typhimurium TA98 assessed as increase in number of revertants at 1.5 to 5000 ug/plate by Ames test in presence of S9 fraction; type: toxicity, organism-based; settings: salmonella enterica subsp. enterica serovar typhimurium
How it was run: (§1)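 Ames reverse mutation test by direct plate incorporation in S. typhimurium TA98 and TA100, with or without Aroclor 1254-induced rat liver S9 mix. Compound in DMSO at 1.5–5000 µg/plate, plated in top agar, incubated 37 °C for about 50 h, then revertant colonies counted. Plates were checked for precipitation and cytotoxicity. A positive was a reproducible, dose-related increase in revertants of more than 2-fold.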

[2] = AUC (0 to t) in male Sprague-Dawley rat at 250 mg/kg, po measured on day 1; type: ADME, organism-based; design: dose 250 mg/kg, route oral; settings: plasma
How it was run: (§2)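 Sprague–Dawley rats, 5 weeks old at arrival, both sexes. Given the compound by oral gavage once daily for 14 days at 0, 250, 500 or 1000 mg/kg/day, with 0.5% methylcellulose as vehicle. Toxicokinetic parameters were determined on Day 1 and Day 14.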

Cytochrome P450 2C9 = Cytochrome P450 2C9 (Homo sapiens, UniProt P11712); assay: Inhibition of CYP2C9 in human liver microsomes; type: ADME
How it was run: (§3)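 Pooled human liver microsomes at 0.25 mg/mL, each with a CYP-selective substrate and test compound up to 25 µM, preincubated at 37 °C. It is stopped on ice with ice-cold acetonitrile and centrifuged, and the supernatant is analysed by LC–MS/MS.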

Cytochrome P450 2D6 = Cytochrome P450 2D6 (Homo sapiens, UniProt P10635); assay: Inhibition of CYP2D6 in human liver microsomes; type: ADME; how it was run: as §3
Mus musculus [3] = assay: Toxicity in fasting C57BL/J6 mouse assessed as glucose level at 50 mg/kg, po measured after 60 mins; type: organism-based; design: dose 50 mg/kg, route oral; settings: in vivo, 1 h
How it was run: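 Eight-week-old male C57BL/6 mice were fasted 6 h with free access to water, then dosed orally with compound or 0.5% methylcellulose vehicle, with no glucose challenge. Blood glucose was followed up to 360 min, n = 6 per group.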

[4] = Clearance in ICR mouse at 3 mg/kg, iv and 10 mg/kg, po; type: ADME, organism-based; settings: in vivo
How it was run: (§4)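 Male ICR mice and 7-week-old SD rats received a 3 mg/kg intravenous bolus or a 10 mg/kg oral gavage dose. Plasma was deproteinized with acetonitrile (2 volumes) and compound measured by HPLC. Parameters came from noncompartmental analysis.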

Salmonella typhimurium [5] = assay: Cytotoxicity in Salmonella typhimurium TA98 at 1.5 to 5000 ug/plate in presence of S9 fraction; type: organism-based; settings: salmonella enterica subsp. enterica serovar typhimurium; how it was run: as §1
Mus musculus [6] = assay: Toxicity in C57BL/J6 db/db mouse assessed as effect on serum lipids at 30 to 100 mg/kg, po; settings: in vivo
[7] = Metabolic stability in mouse liver microsomes assessed as compound remaining after 1 hr relative to control; type: ADME; settings: read-out: Stability
How it was run: (§5)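 Liver microsomes from mouse, dog or human were incubated with compound for 1 h, and the percentage of compound remaining was determined.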

[8] = Cmax in female Sprague-Dawley rat at 500 mg/kg, po measured on day 14; type: ADME, organism-based; design: dose 500 mg/kg, route oral; settings: in vivo; how it was run: as §2
[9] = AUC (0 to t) in male Sprague-Dawley rat at 250 mg/kg, po measured on day 14; type: ADME, organism-based; design: dose 250 mg/kg, route oral; settings: plasma; how it was run: as §2
[10] = AUC (0 to t) in male Sprague-Dawley rat at 500 mg/kg, po measured on day 1; type: ADME, organism-based; design: dose 500 mg/kg, route oral; settings: plasma; how it was run: as §2
[11] = AUC (0 to t) in female Sprague-Dawley rat at 500 mg/kg, po measured on day 1; type: ADME, organism-based; design: dose 500 mg/kg, route oral; settings: plasma; how it was run: as §2
[12] = AUC (0 to t) in female Sprague-Dawley rat at 1000 mg/kg, po measured on day 14; type: ADME, organism-based; design: dose 1000 mg/kg, route oral; settings: plasma; how it was run: as §2
[13] = Cmax in male Sprague-Dawley rat at 500 mg/kg, po measured on day 14; type: ADME, organism-based; design: dose 500 mg/kg, route oral; settings: in vivo; how it was run: as §2
[14] = Tmax in female Sprague-Dawley rat at 1000 mg/kg, po measured on day 1; type: ADME, organism-based; design: dose 1000 mg/kg, route oral; settings: in vivo
How it was run: (§6)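 Sprague–Dawley rats of both sexes, 5 weeks old at arrival, received daily oral gavage at 0, 250, 500 or 1000 mg/kg/day for 14 days. Vehicle was 0.5% methylcellulose at 10 mL/kg. Toxicokinetics were taken on Day 1 and Day 14. Necropsy was by Day 15. Testis was fixed in modified Davidson's fixative, paraffin-sectioned and H&E-stained, with histopathology on control and high-dose groups only.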

[15] = Metabolic stability in human liver microsomes assessed as compound remaining after 1 hr relative to control; type: ADME; settings: read-out: Stability; how it was run: as §5
[16] = Cmax in Sprague-Dawley rat at 3 mg/kg, iv and 10 mg/kg, po; type: ADME, organism-based; settings: in vivo; how it was run: as §4
[17] = Cmax in female Sprague-Dawley rat at 250 mg/kg, po measured on day 14; type: ADME, organism-based; design: dose 250 mg/kg, route oral; settings: in vivo; how it was run: as §2
[18] = Cmax in male Sprague-Dawley rat at 250 mg/kg, po measured on day 1; type: ADME, organism-based; design: dose 250 mg/kg, route oral; settings: in vivo; how it was run: as §2
Cytochrome P450 2C19 = Cytochrome P450 2C19 (Homo sapiens, UniProt P33261); assay: Inhibition of CYP2C19 in human liver microsomes; type: ADME
How it was run: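 Pooled human liver microsomes (0.25 mg/mL) with a CYP-selective substrate and test compound, preincubated at 37 °C. Stopped on ice with ice-cold acetonitrile, centrifuged, and the supernatant analysed by LC–MS/MS.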

MIN6 = assay: Increase in 11 mM glucose-stimulated insulin secretion in mouse MIN6 cells measured for 1 hr by ELISA; type: functional
Salmonella typhimurium [19] = assay: Cytotoxicity in Salmonella typhimurium TA98 at 1.5 to 5000 ug/plate in absence of S9 fraction; type: organism-based; settings: salmonella enterica subsp. enterica serovar typhimurium; how it was run: as §1
[20] = AUC (0 to t) in female Sprague-Dawley rat at 250 mg/kg, po measured on day 1; type: ADME, organism-based; design: dose 250 mg/kg, route oral; settings: plasma; how it was run: as §2
Rattus norvegicus [21] = assay: Toxicity in Sprague-Dawley rat assessed as multinucleated giant cells in testis at 250 to 1000 mg/kg, po by hematoxylin and eosin staining-based microscopy; type: organism-based; design: dose 250-1000 mg/kg, route oral; settings: in vivo; how it was run: as §6
[22] = Tmax in male Sprague-Dawley rat at 500 mg/kg, po measured on day 1; type: ADME, organism-based; design: dose 500 mg/kg, route oral; settings: in vivo; how it was run: as §6
[23] = Tmax in male Sprague-Dawley rat at 1000 mg/kg, po measured on day 14; type: ADME, organism-based; design: dose 1000 mg/kg, route oral; settings: in vivo; how it was run: as §6
[24] = Clearance in Sprague-Dawley rat at 3 mg/kg, iv and 10 mg/kg, po; type: ADME, organism-based; settings: in vivo; how it was run: as §4
[25] = Cmax in male Sprague-Dawley rat at 1000 mg/kg, po measured on day 14; type: ADME, organism-based; design: dose 1000 mg/kg, route oral; settings: in vivo; how it was run: as §2
[26] = AUC (0 to t) in female Sprague-Dawley rat at 500 mg/kg, po measured on day 14; type: ADME, organism-based; design: dose 500 mg/kg, route oral; settings: plasma; how it was run: as §2
Salmonella typhimurium [27] = assay: Cytotoxicity in Salmonella typhimurium TA100 at 1.5 to 5000 ug/plate in presence of S9 fraction; type: organism-based; settings: salmonella enterica subsp. enterica serovar typhimurium; how it was run: as §1
Cytochrome P450 3A4 = Cytochrome P450 3A4 (Homo sapiens, UniProt P08684); assay: Induction of CYP3A4 in human liver microsomes up to 25 to 50 uM; type: ADME
[28] = Tmax in female Sprague-Dawley rat at 500 mg/kg, po measured on day 14; type: ADME, organism-based; design: dose 500 mg/kg, route oral; settings: in vivo; how it was run: as §6
[29] = Tmax in female Sprague-Dawley rat at 500 mg/kg, po measured on day 1; type: ADME, organism-based; design: dose 500 mg/kg, route oral; settings: in vivo; how it was run: as §6
Rattus norvegicus [30] = assay: Toxicity in Sprague-Dawley rat assessed as seminiferous tubule vacuolation at 250 to 1000 mg/kg, po by hematoxylin and eosin staining-based microscopy; type: organism-based; design: dose 250-1000 mg/kg, route oral; settings: in vivo; how it was run: as §6
[31] = AUC (0 to t) in male Sprague-Dawley rat at 1000 mg/kg, po measured on day 14; type: ADME, organism-based; design: dose 1000 mg/kg, route oral; settings: plasma; how it was run: as §2

Cytochrome P450 3A4, sequence (P08684 whole entry): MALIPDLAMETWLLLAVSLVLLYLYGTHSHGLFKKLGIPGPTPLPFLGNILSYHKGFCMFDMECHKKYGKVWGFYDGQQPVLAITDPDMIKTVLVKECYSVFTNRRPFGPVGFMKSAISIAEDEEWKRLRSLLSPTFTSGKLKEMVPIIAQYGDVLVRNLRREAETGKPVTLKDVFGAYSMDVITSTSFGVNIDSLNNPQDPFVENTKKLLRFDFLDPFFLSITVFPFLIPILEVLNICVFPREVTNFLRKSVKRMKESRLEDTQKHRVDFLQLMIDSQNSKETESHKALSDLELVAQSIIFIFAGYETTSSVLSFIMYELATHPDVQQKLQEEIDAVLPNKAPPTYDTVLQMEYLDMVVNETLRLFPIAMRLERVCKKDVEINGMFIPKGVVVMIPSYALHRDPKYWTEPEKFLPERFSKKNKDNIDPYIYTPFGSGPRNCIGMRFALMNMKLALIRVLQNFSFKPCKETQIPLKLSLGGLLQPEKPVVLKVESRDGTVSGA
Cytochrome P450 2C19, sequence (P33261 whole entry): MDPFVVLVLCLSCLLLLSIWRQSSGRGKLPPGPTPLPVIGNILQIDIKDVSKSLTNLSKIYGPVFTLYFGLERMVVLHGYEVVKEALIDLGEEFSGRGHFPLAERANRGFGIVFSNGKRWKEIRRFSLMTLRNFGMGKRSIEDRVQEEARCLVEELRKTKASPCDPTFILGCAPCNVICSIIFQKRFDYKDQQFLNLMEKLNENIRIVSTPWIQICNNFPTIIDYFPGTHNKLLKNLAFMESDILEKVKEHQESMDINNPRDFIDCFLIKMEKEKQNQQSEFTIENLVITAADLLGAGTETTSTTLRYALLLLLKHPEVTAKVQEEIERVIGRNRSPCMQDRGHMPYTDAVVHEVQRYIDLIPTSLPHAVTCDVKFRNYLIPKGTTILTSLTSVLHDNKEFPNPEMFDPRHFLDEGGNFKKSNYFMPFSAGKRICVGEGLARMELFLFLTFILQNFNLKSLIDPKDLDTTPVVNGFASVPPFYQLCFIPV
Cytochrome P450 2C9, sequence (P11712 whole entry): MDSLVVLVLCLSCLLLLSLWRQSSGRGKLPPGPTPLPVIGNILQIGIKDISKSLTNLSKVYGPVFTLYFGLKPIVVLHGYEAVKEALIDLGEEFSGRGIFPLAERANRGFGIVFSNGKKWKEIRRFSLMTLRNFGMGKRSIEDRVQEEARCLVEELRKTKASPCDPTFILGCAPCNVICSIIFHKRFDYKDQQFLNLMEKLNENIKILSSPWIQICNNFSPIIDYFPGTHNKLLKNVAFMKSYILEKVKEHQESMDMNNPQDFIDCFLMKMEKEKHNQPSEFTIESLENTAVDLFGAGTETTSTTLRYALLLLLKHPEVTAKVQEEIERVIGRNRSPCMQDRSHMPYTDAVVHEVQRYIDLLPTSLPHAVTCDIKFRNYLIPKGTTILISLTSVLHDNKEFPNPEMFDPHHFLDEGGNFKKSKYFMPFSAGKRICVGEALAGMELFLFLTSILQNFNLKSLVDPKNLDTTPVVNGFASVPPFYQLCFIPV
Cytochrome P450 2D6, sequence (P10635 whole entry): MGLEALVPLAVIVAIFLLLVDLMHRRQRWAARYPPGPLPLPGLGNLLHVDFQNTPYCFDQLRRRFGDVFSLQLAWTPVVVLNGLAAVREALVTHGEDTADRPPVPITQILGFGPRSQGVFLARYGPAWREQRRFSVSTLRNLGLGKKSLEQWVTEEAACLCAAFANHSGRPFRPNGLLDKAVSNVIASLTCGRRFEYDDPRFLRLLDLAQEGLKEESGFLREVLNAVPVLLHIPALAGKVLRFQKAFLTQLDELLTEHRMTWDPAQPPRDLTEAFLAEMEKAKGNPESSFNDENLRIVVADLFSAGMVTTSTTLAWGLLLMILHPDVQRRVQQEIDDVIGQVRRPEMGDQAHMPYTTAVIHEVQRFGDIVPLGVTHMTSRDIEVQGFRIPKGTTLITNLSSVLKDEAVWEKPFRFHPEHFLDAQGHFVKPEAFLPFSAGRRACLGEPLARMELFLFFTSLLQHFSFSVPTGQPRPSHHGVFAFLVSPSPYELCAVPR

SMILES: COCCOCn1ccc(NC(=O)c2cc(Oc3ccc(S(C)(=O)=O)cc3)cc(-c3ncccc3C)c2)n1
- Activity (Salmonella typhimurium [1]): Non-toxic
- AUC(0-t) [2]: 13100 ng·h/mL
- IC50 (Cytochrome P450 2C9): 5.2 µM
- inhibition (INH) (Cytochrome P450 2D6): Not Active
- Activity (Mus musculus [3]): > 60 mg/dL
- clearance [4]: 3.33 mL/min/kg
- Activity (Salmonella typhimurium [5]): Non-toxic
- Activity (Mus musculus [6]): Non-toxic
- remaining at 1 h [7]: > 60%
- Cmax [8]: 3920 ng/mL
- AUC(0-t) [9]: 8180 ng·h/mL
- AUC(0-t) [10]: 16900 ng·h/mL
- AUC(0-t) [11]: 19800 ng·h/mL
- AUC(0-t) [12]: 24000 ng·h/mL
- Cmax [13]: 2800 ng/mL
- Tmax [14]: 2.7 h
- remaining at 1 h [15]: > 60%
- Cmax [16]: 3700 ng/mL
- Cmax [17]: 5200 ng/mL
- Cmax [18]: 3060 ng/mL
- inhibition (INH) (Cytochrome P450 2C19): Not Active
- fold change (FC) (MIN6): 9
- Activity (Salmonella typhimurium [19]): Non-toxic
- AUC(0-t) [20]: 13700 ng·h/mL
- Activity (Rattus norvegicus [21]): Non-toxic
- Tmax [22]: 3.7 h
- Tmax [23]: 5 h
- clearance [24]: 9.83 mL/min/kg
- Cmax [25]: 3090 ng/mL
- AUC(0-t) [26]: 16300 ng·h/mL
- Activity (Salmonella typhimurium [27]): Non-toxic
- Activity (Cytochrome P450 3A4): Not Active
- Tmax [28]: 1.3 h
- Tmax [29]: 3.3 h
- Activity (Rattus norvegicus [30]): Non-toxic
- AUC(0-t) [31]: 25000 ng·h/mL
